Measurements from different studies.
Protocols differ between the studies behind these lines.
CNR1: Cannabinoid receptor 1 (CNR1, Homo sapiens, UniProt P21554)
OPRK1: Kappa-type opioid receptor (OPRK1, Homo sapiens, UniProt P41145)
PFF0160c: Dihydroorotate dehydrogenase (quinone), mitochondrial (PFF0160c, Plasmodium falciparum, UniProt Q08210)

Cc1c(C(=O)N[C@H]2CC[C@H](NS(C)(=O)=O)CC2)nn(-c2ccc(Cl)cc2Cl)c1-c1ccc(Cl)cc1 gave a Kb of over 10 µM (CNR1; calcium signal, antagonist).
CNC(=O)[C@@]12C[C@@H]1[C@@H](n1ccc3c(NC)ncnc31)[C@H](O)[C@@H]2O gave a Ki of over 10 µM (OPRK1; cell-free assay).
Cc1c(C(=O)N2CCC(NC(=O)Nc3ccc(C#N)cc3)(c3ccccc3)CC2)nn(-c2ccc(Cl)cc2Cl)c1-c1ccc(Cl)cc1 has a Kb of over 10 µM (CNR1; calcium signal, antagonist).
With Clc1ccc(CSc2nnc(-c3ccccn3)n2Cc2cccs2)cc1Cl the EC50 was 0.64 µM (OPRK1; β-arrestin recruitment, agonist).
CNCc1nc2nc(C)cc(Nc3ccc(Cl)cc3)n2n1 has an IC50 of over 10 µM (PFF0160c; enzyme activity, inhibitor).
For CNc1nc(C#Cc2ccc(Cl)s2)nc2c1ncn2[C@H]1[C@H](O)[C@H](O)[C@]2(C(=O)O)C[C@H]12, the Ki was over 10 µM (OPRK1; cell-free assay).
For COCCc1nc2nc(C)cc(Nc3ccc(Cl)cc3)n2n1, the IC50 was over 10 µM (PFF0160c; enzyme activity, inhibitor).
For Cc1c(C(=O)N[C@H]2CC[C@H](N)CC2)nn(-c2ccc(Cl)cc2Cl)c1-c1ccc(Cl)cc1, the Kb was over 10 µM (CNR1; calcium signal, antagonist).
With CNC(=O)[C@@]12C[C@@H]1[C@@H](n1cnc3c(NC)nc(C#Cc4ccc(F)c(F)c4)nc31)[C@H](O)[C@@H]2O the Ki was over 10 µM (OPRK1; cell-free assay).
With Cc1cc(Nc2ccc(Cl)cc2)n2nc(OCCN(C)C)nc2n1 the IC50 was over 10 µM (PFF0160c; enzyme activity, inhibitor).
